# In the RNAGym collection of RNA variant scans (doi:10.1126/science.aae0568):
# This sample holds only a part of the variants without activity.
# B1: tRNA (parent)
# chain: GUUCCGUUGGCGUAAUGGUAACGCGUCUCCCUCCUAAGGAGAAGACUGCGGGUUCGAGUCCCGUACGGAACG
# Variants of: B1
# Assay: yeast fitness relative to wild type (ratio to wild type); higher = fitter; tRNA-Arg(CCU), competitive growth, 37 C, YPD
# In short: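 Variants of the tRNA-Arg(CCU) gene, chemically synthesised with a 3% per-site mutation rate at 69 sites, were placed at the native genomic locus in Saccharomyces cerevisiae. The pooled strains were competed in YPD at 37°C for 24 hours in six parallel replicates. Gene amplicons from the start population and from each end population were read by 100-nucleotide paired-end sequencing. Darwinian fitness relative to wild type came from changes in genotype frequencies; genotypes needed ≥ 100 starting reads, and estimates < 0.5 were set to 0.5.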
row,Variant,yeast fitness
1,U35G A45C,0.617
2,A36C A37G C49A,0.541
3,U35C A45C,0.862
4,C34G G41C C49U,0.684
5,A37G G44A A70C,0.859
6,A36G A37U C55G,0.69
7,U35C C55A,≤ 0.5
8,A36C G63A,0.704
9,U35A A37U U47A C62U,≤ 0.5
10,C34U A40U A57U,≤ 0.5
11,A36C U47A G48C A57C A65U,≤ 0.5
12,A36C G39A A57U,≤ 0.5
13,C34G A57C,≤ 0.5
14,C33U C66U,0.651
15,A37C C55G G63A,≤ 0.5
16,U35A C62U,0.732
17,C34U C55U,0.569
18,C34U C55A,0.623
19,A36C A40G G58C C60A,0.537
20,A36C U47A G48C U54G A65C,0.6
21,C34A A42G,0.676
22,C33U G38U,0.632
23,C33U G38C,0.609
24,A36C G39C A65C A69C,≤ 0.5

row,Variant,yeast fitness
1,A36G G38C U59A,≤ 0.5
2,A37G A42C A70C,0.729
3,U35G G48C C66U,≤ 0.5
4,C34A G50C,0.667
5,C34A G50A,0.742
6,U35C G41A A45U,0.664
7,C33U C49G,0.817
8,C34U A45U C62A,≤ 0.5
9,A37G C66U A69U,0.674
10,C33U C61G G68C,≤ 0.5
11,C33U A36C,0.517
12,U35A U47C C61G,≤ 0.5
13,C33U C49A G63C,≤ 0.5
14,C34A G39C A40C G56C C61G C62G,≤ 0.5
15,A36G C55G,0.623
16,C33U A43G C66U,0.544
17,U35C A70C,0.927
18,C33U G39A A70U,≤ 0.5
19,C34U G38C C55A,≤ 0.5
20,C34U G48A C55U,0.638
21,A36G G48A,0.991
22,C34A A45C,0.675
23,A36G A37U G67A,≤ 0.5
24,C34G A42C C62G,0.631

row,Variant,yeast fitness
1,A36G C46G,1.08
2,C33U A69C,0.726
3,C33U C34A G50A C62U A70C,≤ 0.5
4,A36G A42C U47C,0.687
5,A36C A43C C66A,0.731
6,C34G A36U C62A,≤ 0.5
7,A36C A65U,0.667
8,A36C A65G,0.598
9,C34U A42G A65C,0.57
10,C34G G50C C62A,≤ 0.5
11,U35A G51C U54C A57U,≤ 0.5
12,U35C U54C,0.696
13,A36U A45U C46A G68A,≤ 0.5
14,C34U G38C U54C,≤ 0.5
15,C33U C34G A40G,0.625
16,A37G G44C A45C G50A C55G C66A,≤ 0.5
17,A36C A37U A65C,0.534
18,C34G A37G C62A,≤ 0.5
19,A36G A43G A57C A65U,≤ 0.5
20,A36C A42G,0.633
21,A36G C49G A70G,0.53
22,A36G G68C A70G,≤ 0.5
23,C34G C49A,0.591
24,A36U G48C,0.648

row,Variant,yeast fitness
1,C34G C60G,0.782
2,A36C C55U C60G,0.781
3,A36U G38A A65C,0.518
4,C34G A40G G48C G63A C66U,0.605
5,C34U A36G C55G A57U G67A,0.568
6,C34U G48A,0.798
7,C34G C66A,0.543
8,U35G A65C,0.639
9,C34A A40C U54C,≤ 0.5
10,C34A G44A G52A C55U,0.53
11,A36G U53C,0.724
12,C34U C46A C55G,0.672
13,U35A A42G A43C,0.581
14,A37G G38C G52A C61U,0.653
15,A36C A37C U53G,≤ 0.5
16,C33U A42C A70C,0.671
17,C33U G48A C60U U64G A65U,0.606
18,C34A A65G,0.69
19,A37C C60G,0.562
20,A36G C49U C61A,≤ 0.5
21,C34U A40G C46A,0.579
22,C34U C46G C62U,0.549
23,A36G A37U A69C,0.663
24,A36U A37G G50C,≤ 0.5

row,Variant,yeast fitness
1,A36G U64G C66A,≤ 0.5
2,A36U C55U,0.658
3,C34G C55G,0.567
4,C33U C61A,0.52
5,C34G U54A U59C A65G A70G,0.84
6,A37G A40C A43C G67U,≤ 0.5
7,C34U A43G C61A,≤ 0.5
8,A37C A43C C62U,0.882
9,U35C G51A,0.731
10,C34G A40C G44A A69U,≤ 0.5
11,A36G A45C C61U,0.76
12,C34A G41A C55G C66U,≤ 0.5
13,A37G A42U A65C A69C,≤ 0.5
14,A37C G38C,0.502
15,C33U C55A C66U,0.562
16,C34G G51A C66U,0.649
17,A36U C46G C62A,≤ 0.5
18,U35G C66U,0.681
19,U35C C55A C60U A69U,≤ 0.5
20,C34G G41C C49U C62A A69C,≤ 0.5
21,C34U A45U,0.686
22,U35C A37C G39A,≤ 0.5
23,A36C G41A,0.587
24,U35A G58C,0.634

row,Variant,yeast fitness
1,A36U C60U,0.566
2,A36C A57C A70G,0.552
3,C34U U47C C55A A70U,0.562
4,A36G A65U,0.991
5,U35A A42U A43U,≤ 0.5
6,A36U A40U A57U G63A,≤ 0.5
7,C34G A45G U59G,≤ 0.5
8,C34U A57C A69C,0.738
9,C34A A40C,0.747
10,C34U C61G,≤ 0.5
11,C34U C61U,1
12,A37C U47A,0.674
13,C34U C66G,0.56
14,C34A G67C,0.782
15,C34A G67U,0.717
16,A37C A65U,0.866
17,U35A G52C,≤ 0.5
18,A36G G51A,0.744
19,C34G A37C C62U C66A,≤ 0.5
20,A37C A40U G51A,0.538
21,A37G C62U,0.864
22,C33U G39C G51A C60G,≤ 0.5
23,A36U G44C,0.629
24,C34G G41A A45G A57G C60G C62U,≤ 0.5

row,Variant,yeast fitness
1,U35G A42G U47A,≤ 0.5
2,C34G C61U A70U,0.639
3,C34G G52A C62U,0.6
4,C33U C34U G39C,0.605
5,A36C U47A G48C,≤ 0.5
6,C34U G63A,0.624
7,A36C G41A U53C A70C,0.526
8,C34A C55G U64C A65C,≤ 0.5
9,A36C U54C,≤ 0.5
10,A36C U54A,≤ 0.5
11,C33U A65C,0.664
12,U35C A37C G68C A70C,0.913
13,C34U G58C,0.757
14,C34G A43U A70C,≤ 0.5
15,U35C C49U,0.755
16,U35C C49A,0.735
17,A36U C49U C62G,≤ 0.5
18,C34G A40G U64C,0.578
19,A36C A43C C61G A70G,≤ 0.5
20,A37C C60G G67A,≤ 0.5
21,C33U A57G,0.628
22,A37C A43C A45C,≤ 0.5
23,A36U G38C A43G G68C,≤ 0.5
